For test [1], the system named is Acinetobacter baumannii. In words: Antibacterial activity against Acinetobacter baumannii PFGE type A isolate by microdilution method. It counts as functional. In a few lines:
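MIC by broth microdilution following CLSI M7-A6; susceptibility interpreted with CLSI breakpoints.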
For orientation: In broth dilution the organism is exposed to a series of concentrations in liquid medium.

Test [2] relates to Acinetobacter baumannii. The experiment in a line: Antibacterial activity against Acinetobacter baumannii PFGE type A isolate by microdilution method in presence of Sulbactam. Type of test: functional.
For test [3], the system named is Acinetobacter baumannii. The experiment in a line: Antibacterial activity against Acinetobacter baumannii PFGE type A isolate assessed as reduction of MIC by microdilution method in presence of 200 mg/liter cloxacillin. Type of test: functional, organism-based. The method, boiled down: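 AmpC contribution was probed by liquid microdilution per CLSI M7-A6. Carbapenem MICs were read with and without 200 mg/liter cloxacillin.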

In test [4] the test system is Acinetobacter baumannii. In words: Antibacterial activity against Acinetobacter baumannii PFGE type A isolate assessed as reduction of MIC by microdilution method in presence of 200 mM NaCl. Type of test: functional. In a few lines:
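Broth microdilution MIC per CLSI M7-A6 with CLSI breakpoints. Carbapenem MICs compared with and without 200 mM NaCl to gauge the oxacillinase contribution. blaOXA-58-carrying PFGE type 1 isolates served as CHDL-positive reference and a blaOXA-58-negative PFGE type 2 isolate as CHDL-negative reference.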

The subject of test [5] is Acinetobacter baumannii. The experiment in a line: Antibacterial activity against Acinetobacter baumannii PFGE type A isolate by Etest MBL strip method. It counts as functional. In a few lines: (§1)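 Imipenem MIC and MBL activity were read with Etest MBL strips on all PFGE type A isolates. A. baumannii AC-54/97, an IMP-2 MBL producer, was the MBL-positive reference strain.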

In test [6] the test system is Acinetobacter baumannii. In words: Antibacterial activity against Acinetobacter baumannii PFGE type A isolate by Etest MBL strip method in presence of EDTA. It counts as functional. In a few lines: as §1
For test [7], the system named is Acinetobacter baumannii. In words: Antibacterial activity against imipenem-susceptible Acinetobacter baumannii Ab F PFGE type B transconjugant by microdilution method. It counts as functional. The method, boiled down:
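Transconjugants came from filter mating of imipenem-resistant donors Ab 1 or Ab 8 (PFGE type A) with recipient Ab F (PFGE type B). They were selected on brain heart infusion agar with imipenem 16 mg/liter plus trimethoprim-sulfamethoxazole 250 mg/liter. MICs were then read by microdilution per CLSI M7-A6.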

Test [8] deals with Acinetobacter baumannii. The experiment in a line: Ratio of MIC for imipenem-susceptible Acinetobacter baumannii Ab F PFGE type B transconjugant to MIC for imipenem-susceptible Acinetobacter baumannii Ab F PFGE type B transconjugant in presence of 200 nM NaCl. Type of test: functional. The settings on record: in the assay text read “200 mM NaCl” for “200 nM NaCl”. In a few lines:
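Carbapenem MICs measured by liquid microdilution with and without 200 mM NaCl, to gauge the oxacillinase contribution. Controls were blaOXA-58-carrying PFGE type 1 isolates (CHDL-positive) and a blaOXA-58-negative PFGE type 2 isolate (CHDL-negative). Transconjugants came from filter mating into recipient Ab F and were selected on brain heart infusion agar with imipenem 16 mg/liter plus trimethoprim-sulfamethoxazole 250 mg/liter.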

In test [9] the test system is Acinetobacter baumannii. In words: Antibacterial activity against Acinetobacter baumannii PFGE type A isolate by microdilution method in presence of Tazobactam. Type of test: functional.

≈ marks a conversion by molar mass, not a printed value. Calls of active or inactive are those of the source. The calls are words filed in the database; no cut-off is given here.

In general, MIC refers to the least concentration at which growth counts as inhibited. As usually defined, the MIC50 is the lowest concentration that inhibits either 50% of growth or 50% of the strains tested, depending on the study. The term MIC90 denotes an inhibitory concentration at the 90% level, which refers to growth in some studies and to a panel of isolates in others. In the case of `NCC[C@H](O)C(=O)N[C@@H]1C[C@H](N)[C@@H](O[C@H]2O[C@H](CN)[C@@H](O)[C@H](O)[C@H]2O)[C@H](O)[C@H]1O[C@H]1O[C@H](CO)[C@@H](O)[C@H](N)[C@H]1O` [AMIKACIN], in the test with Acinetobacter baumannii [1], the minimum inhibitory concentration (MIC) amounted to 64 µg/mL (≈ 109 µM), the MIC50 came out at 64 µg/mL (≈ 109 µM) and the MIC90 amounted to 125 µg/mL (≈ 213 µM).
Consider `CC1(C)S[C@@H]2[C@H](NC(=O)[C@H](N)c3ccccc3)C(=O)N2[C@H]1C(=O)O` [AMPICILLIN], for which, in the test with Acinetobacter baumannii [2], the MIC was found to be 8 µg/mL, the MIC50 came out at 8 µg/mL and the MIC90 was 16 µg/mL.
For the compound `CO/N=C(\C(=O)N[C@@H]1C(=O)N2C(C(=O)[O-])=C(C[N+]3(C)CCCC3)CS[C@H]12)c1csc(N)n1` [CEFEPIME], in the test on Acinetobacter baumannii [1], the MIC came out at 16 µg/mL (≈ 33.3 µM), the MIC50 was 16 µg/mL (≈ 33.3 µM) and the MIC90 is 32 µg/mL (≈ 66.6 µM).
Consider `CC(C)(O/N=C(\C(=O)N[C@@H]1C(=O)N2C(C(=O)[O-])=C(C[n+]3ccccc3)CS[C@H]12)c1csc(N)n1)C(=O)O` [CEFTAZIDIME], for which the outcome in the test with Acinetobacter baumannii [3] was inactive. In the test with Acinetobacter baumannii [1], this compound had an MIC50 of 250 µg/mL (≈ 457 µM) and an MIC90 of 250 µg/mL (≈ 457 µM). For the same compound, in the test with Acinetobacter baumannii [4], the result was inactive.
As to `O=C(O)c1cn(C2CC2)c2cc(N3CCNCC3)c(F)cc2c1=O` [CIPROFLOXACIN], in the test on Acinetobacter baumannii [1], the MIC50 worked out at 64 µg/mL (≈ 193 µM) and the MIC90 was 250 µg/mL (≈ 754 µM).
Regarding `C[C@@H](O)[C@H]1C(=O)N2C(C(=O)O)=C(SCCNC=N)C[C@H]12` [IMIPENEM ANHYDROUS], the MIC in the test on Acinetobacter baumannii [5] was determined as 8 µg/mL (≈ 26.7 µM); in the test with Acinetobacter baumannii [6], 4 µg/mL; with Acinetobacter baumannii [7], 16 µg/mL (≈ 53.4 µM); in the test with Acinetobacter baumannii [4], 2 µg/mL. Also, in the test with Acinetobacter baumannii [3], the result was inactive. The MIC50 in the test with Acinetobacter baumannii [1] is 16 µg/mL (≈ 53.4 µM). Also, the MIC90 against Acinetobacter baumannii [1] worked out at 16 µg/mL (≈ 53.4 µM). Further, the Ratio in the test with Acinetobacter baumannii [8] is listed as 8.
`C[C@@H](O)[C@H]1C(=O)N2C(C(=O)O)=C(S[C@@H]3CN[C@H](C(=O)N(C)C)C3)[C@H](C)[C@H]12` [MEROPENEM]: in the test with Acinetobacter baumannii [1], the MIC50 came out at 8 µg/mL (≈ 20.9 µM) and the MIC90 was 8 µg/mL (≈ 20.9 µM).
As for `CCN1CCN(C(=O)N[C@@H](C(=O)N[C@@H]2C(=O)N3[C@@H]2SC(C)(C)[C@@H]3C(=O)O)c2ccccc2)C(=O)C1=O` [PIPERACILLIN], in the test on Acinetobacter baumannii [9], the minimum inhibitory concentration (MIC) turned out to be 125 µg/mL, the MIC50 was determined as 125 µg/mL and the MIC90 turned out to be 250 µg/mL.
In the test on Acinetobacter baumannii [1], COLISTIN gave an MIC50 of 2 µg/mL and an MIC90 of 4 µg/mL.
Regarding GENTAMICIN, in the test on Acinetobacter baumannii [1], the MIC50 stood at 125 µg/mL and the MIC90 came out at 250 µg/mL.

Source of the values: ChEMBL document CHEMBL1275541, “A plasmid-borne blaOXA-58 gene confers imipenem resistance to Acinetobacter baumannii isolates from a Lebanese hospital” (2008).
